Experimental data of several laboratories.
Protocols differ between the studies behind these lines.
Read-out: binding
Pah: Phenylalanine-4-hydroxylase (Pah, Rattus norvegicus, UniProt P04176)
VHL: von Hippel-Lindau disease tumor suppressor (VHL, Homo sapiens, UniProt P40337)

target | technique | pH | setting | Kd [µM] | Compound
Prostaglandin E synthase (PTGES, Homo sapiens, UniProt O14684) | ITC | – | – | 2.1 | CC1(C)Cc2c(-c3ccccc3)c(-c3ccc(Cl)cc3)c(CC(=O)NCC(=O)O)n2C1
Serine/threonine-protein kinase 3 (STK3, Homo sapiens, UniProt Q13188) | competition with immobilised ligand | – | – | 0.0039 | Cc1cnc(-c2ccc(-c3ccc(NC(=O)Nc4c(F)cc(F)cc4F)cc3F)c3c2C(=O)NC3)[nH]1
Nuclear receptor coactivator 3 (Homo sapiens, UniProt Q9Y6Q9) | – | – | lysate | 0.015 | Cc1cc2nc3c(=O)[nH]c(=O)nc-3n(C[C@H](O)[C@H](O)[C@H](O)COP(=O)(O)OP(=O)(O)OC[C@H]3O[C@@H](n4cnc5c(N)ncnc54)[C@H](O)[C@@H]3O)c2cc1C
Stromal cell-derived factor 1 (CXCL12, Homo sapiens, UniProt P48061) | NMR | – | – | 64 | O=C(O)c1cccc(NC(=S)NC(=O)c2ccc3ccccc3c2)c1
mdh (Escherichia coli, UniProt P61889) | ITC | – | – | 467 | NC(=O)c1ccc[n+]([C@@H]2O[C@H](COP(=O)(O)OP(=O)(O)OC[C@H]3O[C@@H](n4cnc5c(N)ncnc54)[C@H](O)[C@@H]3O)[C@@H](O)[C@H]2O)c1
Pah | fluorescence | pH 7.5 | – | 24000 | CSCC[C@H](N)C(=O)O
Serine/threonine-protein kinase DCLK1 (DCLK1, Homo sapiens, UniProt O15075) | competition with immobilised ligand | – | – | 0.89 | Cc1cc(Nc2cc3ncccc3c(N[C@@H]3C[C@H]4CC[C@@H](C3)N4CCC#N)n2)n[nH]1
Pah | fluorescence | pH 7.5 | – | 54 | N[C@@H](Cc1ccccc1)C(=O)O
VHL | SPR | – | – | 0.25 | Cc1ncsc1-c1ccc(CNC(=O)[C@@H]2C[C@@H](O)CN2C(=O)[C@@H](NC(=O)C2(F)CC2)C(C)(C)C)c(OCCOc2ccc(CN3CCN(c4cc(-c5ccccc5O)nnc4N)CC3)cc2)c1
Cell division cycle 7-related protein kinase (CDC7, Homo sapiens, UniProt O00311) | MST | – | – | 0.00032 | CC(C)[C@H](N)c1nc2cc(-c3ccncc3F)sc2c(=O)[nH]1
Sulfotransferase 2A1 (SULT2A1, Homo sapiens, UniProt Q06520) | fluorescence | – | – | 0.25 | Nc1ncnc2c1ncn2[C@@H]1O[C@H](COP(=O)(O)OS(=O)(=O)O)[C@@H](OP(=O)(O)O)[C@H]1O
VHL | SPR | – | – | 0.062 | COCCOc1cc(-c2scnc2C)ccc1CNC(=O)[C@@H]1C[C@@H](O)CN1C(=O)[C@@H](NC(=O)C1(F)CC1)C(C)(C)C
GTPase KRas (KRAS, Homo sapiens, UniProt P01116, G12D) | MST | – | – | 3.5 | NC(=O)[C@H](NNC(=O)c1c[nH]c2ccccc12)c1ccccc1
Pah | fluorescence | pH 7.5 | – | 93000 | CC(C)C[C@H](N)C(=O)O
VHL | SPR | – | – | > 10 | Cc1ncsc1-c1ccc(CNC(=O)[C@@H]2C[C@H](O)CN2C(=O)[C@@H](NC(=O)C2(F)CC2)C(C)(C)C)c(OCCc2ccc(CN3CCN(c4cc(-c5ccccc5O)nnc4N)CC3)cc2)c1
